In ChEMBL document CHEMBL1144667 (2008):
Active and inactive are the calls of the source. Residues, ends and D or L forms follow the SMILES beside them.

Experiments:
Mus musculus [1] = assay: Decrease in body temperature in Swiss albino mouse at 3 ug, icv after 90 mins; assay type: functional, organism-based
How it was run: (§1)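 icv doses 30 ng–3 µg (10 µL/mouse) in male Swiss albino CD1 mice; body temperature followed over 240 min. Mean body temperature over 4 h = AUC of time–response curve per mouse ÷ 240 min; ED35 = dose giving 35 °C mean over 4 h. 8 mice/group, mean ± SEM vs saline.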

Mus musculus [2] = assay: Decrease in body temperature in Swiss albino mouse at 100 ng, icv after 30 mins; assay type: functional, organism-based; how it was run: as §1
Mus musculus [3] = assay: Analgesic activity in Swiss Albino mouse assessed as inhibition of acetic acid-induced writhing responses at 0.3 mg/kg, iv; assay type: functional, organism-based; design: dose 0.3 mg/kg
How it was run: (§2)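 Male Swiss albino CD1 mice (20–22 g); i.v. dosing 10 mL/kg, 15 min before i.p. 0.5% acetic acid; mice placed singly in large beakers, stretches counted over 5 min starting 5 min after acid. Dose–response plus time course at 0.3 mg/kg; 8–18 mice/group, mean ± SEM vs saline.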

Mus musculus [4] = assay: Decrease in body temperature in Swiss albino mouse at 3 ug, icv after 4 hrs relative to control; assay type: functional, organism-based; how it was run: as §1
Mus musculus [5] = assay: Decrease in body temperature in Swiss albino mouse at 10 mg/kg, sc; assay type: functional, organism-based; design: dose 10 mg/kg; details: TDE = time-dependent effect
How it was run: (§3)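 Male Swiss albino CD1 mice injected s.c. (10 mL/kg); body temperature followed over time to beyond 3 h; 8–10 mice/group, mean ± SEM vs saline; two-way repeated-measures ANOVA.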

Mus musculus [6] = assay: Antinociceptive effect in Swiss albino mouse assessed as reduction in jump latency at 300 ng, icv after 20 mins by hot plate test; assay type: functional, organism-based
How it was run: (§4)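 Hot plate at 55 ± 0.5 °C, male Swiss albino CD1 mice confined by plastic cylinder, tested 20 min after icv injection (10 µL/mouse; Haley–McCormick method); paw licking and jump latencies recorded, 240 s cutoff, each mouse tested once. Levocabastine 1350 pmol icv alone or co-given with 300 ng agonist. 6–9 mice/group, mean ± SEM vs saline.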

Mus musculus [7] = assay: Decrease in body temperature in Swiss albino mouse at 3 mg/kg, iv; assay type: functional, organism-based; design: dose 3 mg/kg; details: TDE = time-dependent effect
How it was run: (§5)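 Body temperature tracked over time after i.v. injection (10 mL/kg) in male Swiss albino CD1 mice (20–22 g); 6–8 mice/group, mean ± SEM vs saline; two-way repeated-measures ANOVA.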

Mus musculus [8] = assay: Decrease in body temperature in sc dosed Swiss albino mouse; assay type: functional, organism-based; how it was run: as §3
Mus musculus [9] = assay: Decrease in body temperature in iv dosed Swiss albino mouse; assay type: functional, organism-based; how it was run: as §5
Mus musculus [10] = assay: Antinociceptive effect in Swiss albino mouse assessed as reduction in acetic acid-induced writhing responses at 30 mg/kg, po
Mus musculus [11] = assay: Decrease in body temperature in icv dosed Swiss albino mouse after 4 hrs; assay type: functional; how it was run: as §1
Mus musculus [12] = assay: Antinociceptive effect in icv dosed Swiss albino mouse assessed as reduction in acetic acid-induced writhing responses at 1 mg/kg, sc to 10 mg/kg, sc; assay type: functional, organism-based; details: in the assay text read “Swiss albino mouse” for “icv dosed Swiss albino mouse”
How it was run: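 Writhing in male Swiss albino CD1 mice: s.c. dosing 1–10 mg/kg (10 mL/kg) 15 min before i.p. 0.5% acetic acid; stretches counted over 5 min starting 5 min after acid. 6–8 mice/group, mean ± SEM vs saline.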

Mus musculus [13] = assay: Antinociceptive effect in Swiss albino mouse assessed as reduction in jump latency between 300 ng to 3 ug, icv by hot plate test; assay type: functional, organism-based; how it was run: as §4
Mus musculus [14] = assay: Decrease in body temperature in Swiss albino mouse at 1 mg/kg, iv; assay type: functional, organism-based; design: dose 1 mg/kg; details: TDE = time-dependent effect; how it was run: as §5
Mus musculus [15] = assay: Antinociceptive effect in Swiss albino mouse assessed as reduction in jump latency at 1350 pmol, icv after 20 mins by hot plate test; assay type: functional, organism-based; details: in the assay text read “300 ng” for “1350 pmol”; how it was run: as §4
Mus musculus [16] = assay: Decrease in body temperature in Swiss albino mouse at 1 mg/kg, sc; assay type: functional, organism-based; design: dose 1 mg/kg; details: TDE = time-dependent effect; how it was run: as §3
Mus musculus [17] = assay: Antinociceptive effect in Swiss albino mouse assessed as reduction in paw licking latency between 300 ng to 3 ug, icv by hot plate test; assay type: functional, organism-based; how it was run: as §4
Mus musculus [18] = assay: Analgesic activity in iv dosed Swiss Albino mouse assessed as inhibition of acetic acid-induced writhing responses; assay type: functional, organism-based; how it was run: as §2
[19] = target: Neurotensin receptor type 1 (Rattus norvegicus) (UniProt P20789); assay: Binding affinity at rat NTS1 receptor
Chain of Neurotensin receptor type 1 (Rattus norvegicus) (P20789 whole entry): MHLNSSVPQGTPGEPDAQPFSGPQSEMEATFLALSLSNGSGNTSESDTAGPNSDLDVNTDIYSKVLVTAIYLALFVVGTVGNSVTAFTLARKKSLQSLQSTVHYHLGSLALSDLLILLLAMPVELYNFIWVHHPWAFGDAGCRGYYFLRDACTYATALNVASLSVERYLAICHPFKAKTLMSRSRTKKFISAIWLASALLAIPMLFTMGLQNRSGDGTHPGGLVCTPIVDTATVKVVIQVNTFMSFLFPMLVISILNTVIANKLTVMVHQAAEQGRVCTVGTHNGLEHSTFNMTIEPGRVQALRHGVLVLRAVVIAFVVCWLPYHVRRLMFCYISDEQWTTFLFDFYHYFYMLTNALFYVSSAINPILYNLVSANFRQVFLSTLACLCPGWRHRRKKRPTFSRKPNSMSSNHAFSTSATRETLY

| SMILES | Activity (Mus musculus [1]) | Activity (Mus musculus [2]) | Activity (Mus musculus [3]) | Activity (Mus musculus [4]) | Activity (Mus musculus [5]) | Activity (Mus musculus [6]) | Activity (Mus musculus [7]) | Activity (Mus musculus [8]) | Activity (Mus musculus [9]) | Activity (Mus musculus [10]) | ED35 (Mus musculus [11]) [ng] | Activity (Mus musculus [12]) | Activity (Mus musculus [13]) | Activity (Mus musculus [14]) | Activity (Mus musculus [15]) | Activity (Mus musculus [16]) | Activity (Mus musculus [17]) | Activity (Mus musculus [18]) | Activity [19] [nmol] |
| --- | --- | --- | --- | --- | --- | --- | --- | --- | --- | --- | --- | --- | --- | --- | --- | --- | --- | --- | --- |
| CC[C@H](C)[C@@H]1NC(=O)[C@H](Cc2ccc(O)cc2)NC(=O)[C@@H]2CCCN2C(=O)[C@H](CCCCN)NC(=O)[C@H](CCCCN)NC(=O)[C@H](CC(C)C)NC(=O)[C@H]([C@@H](C)CC)NC(=O)[C@H](Cc2ccc(O)cc2)NC(=O)[C@@H]2CCCN2C(=O)[C@H](CCCCN)NC(=O)[C@H](CCCCN)NC(=O)[C@H](CC(C)C)NC1=O (cyclo(ILKKPYILKKPY)) | Active | Active | Active | Active | tde | Active | tde | Dose-dependent effect | Dose-dependent effect | Active | 300 | Dose-dependent effect | Dose-dependent effect | tde | Active | tde | Dose-dependent effect | Dose-dependent effect |  |
| CCC(C)[C@H](NC(=O)[C@H](Cc1ccc(O)cc1)NC(=O)[C@@H]1CCCN1C(=O)[C@H](CCCNC(=N)N)NC(=O)[C@@H](N)CCCNC(=N)N)C(=O)N[C@@H](CC(C)C)C(=O)O (single isomer, unassigned) |  |  |  |  |  |  |  |  |  |  |  |  |  |  |  |  |  |  | 0.16 |
